Blank lines part the entries; values can stand above or below the compound they belong to.
Tests used:
[1] = target: Cyclin-dependent kinase 9 (Homo sapiens, UniProt P50750); assay: Inhibition of CDK9 in human HCT116 cells assessed as phosphor-ser2 level of RNA polymerase 2 after 16 hrs by high content cellular assay; type: cell-based, HCT-116
[2] = target: Cyclin-dependent kinase 2 (Homo sapiens, UniProt P24941); assay: Inhibition of CDK2/cyclin A by IMAP florescence polarization assay
[3] = Metabolic stability in mouse liver microsomes at 1 uM after 30 mins; type: ADME, Microsome; details: read-out: Stability
Method in brief: (§1)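 Liver microsomes at 0.5 mg/mL protein in 100 mM sodium phosphate, pH 7.4, with 3.3 mM MgCl2, pre-equilibrated 10 min at 37 °C. Reaction started with 1 mM NADPH. Aliquots taken at 0, 30 and 60 min and quenched in acetonitrile with internal standard, then centrifuged and analysed by LC–MS/MS. Lidocaine and dextromethorphan served as positive controls.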

[4] = AUC in CD1 mouse at 30 mg/kg, po; type: ADME, organism-based; set-up: dose 30 mg/kg, route oral; details: plasma
Method in brief: (§2)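 Female CD-1 mice, 6–8 weeks old, 3 mice per timepoint. Single oral gavage dose of 10, 30 or 45 mg/kg at 10 mL/kg in 2.1 mM tartaric acid, pH 4.0. Terminal cardiac-puncture blood taken at 0.25–8 h into K2-EDTA and spun to plasma. Plasma read by LC–MS/MS (LLOD 1 ng/mL). Concentrations were averaged per timepoint before PK estimation.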

[5] = Efflux ratio of permeability from basolateral to apical side to apical to basolateral side in MDCK2 cells at 2 uM after 3 hrs; type: ADME, cell-based, Canis lupus familiaris, MDCK-II; details: dog, MDCK
Method in brief: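 MDCK II cells grown in DMEM with 10% FBS and antibiotics, seeded 50,000 cells/well on transwells and cultured 5 days; monolayers PBS-washed. Compound at 2 μM in DMEM added to apical or basolateral side; both compartments sampled after 3 h at 37 °C in humidified CO₂. Quantified by LC–MS/MS with verapamil internal standard; Papp calculated per direction.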

[6] = Half life in CD1 mouse at 10 mg/kg, po; type: ADME, organism-based; set-up: dose 10 mg/kg, route oral; details: in vivo; method in brief: as §2
[7] = target: Cyclin-dependent kinase 7/ cyclin H (Homo sapiens, UniProt P50613); assay: Inhibition of CDK7/cyclinH by Upstate enzymatic assay
[8] = Metabolic stability in human liver microsomes at 1 uM after 60 mins; type: ADME, Microsome; details: read-out: Stability; method in brief: as §1
[9] = Metabolic stability in mouse liver microsomes at 1 uM after 60 mins; type: ADME, Microsome; details: read-out: Stability; method in brief: as §1
[10] = target: CDK9/cyclin T1 (Homo sapiens, UniProt P50750); assay: Inhibition of CDK9/cyclinT by IMAP florescence polarization assay
Method in brief: (§3)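 IMAP fluorescence polarization kinase assay measuring phosphorylation of a fluorescein-labeled substrate. Run in IMAP tween reaction buffer with 1 mM DTT and sodium vanadate.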

[11] = AUC in CD1 mouse at 45 mg/kg, po; type: ADME, organism-based; set-up: dose 45 mg/kg, route oral; details: plasma; method in brief: as §2
[12] = Cmax in CD1 mouse at 10 mg/kg, po; type: ADME, organism-based; set-up: dose 10 mg/kg, route oral; details: in vivo; method in brief: as §2
[13] = Cmax in CD1 mouse at 5 mg/kg, iv; type: ADME, organism-based; set-up: dose 5 mg/kg, route intravenous; details: in vivo
Method in brief: (§4)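 Single IV tail-vein dose of 5 mg/kg at 5 mL/kg in 2.1 mM tartaric acid, pH 4.0, to female CD-1 mice aged 6–8 weeks, 3 per timepoint. Blood taken by cardiac puncture after euthanasia at 0.083–8 h into K2-EDTA, and plasma analysed by LC–MS/MS (LLOD 1 ng/mL). PK parameters were estimated from mean concentrations per timepoint.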

[14] = target: Cyclin-dependent kinase 1/cyclin B1 (Homo sapiens, UniProt P06493); assay: Inhibition of CDK1/cyclin B by IMAP florescence polarization assay; type: protein-complex assay; method in brief: as §3
[15] = Bioavailability in CD1 mouse at 10 mg/kg, po; type: ADME, organism-based; details: in vivo; method in brief: as §2
[16] = AUC in CD1 mouse at 10 mg/kg, po; type: ADME, organism-based; set-up: dose 10 mg/kg, route oral; details: plasma; method in brief: as §2
[17] = Cmax in CD1 mouse at 30 mg/kg, po; type: ADME, organism-based; set-up: dose 30 mg/kg, route oral; details: in vivo; method in brief: as §2
[18] = Half life in CD1 mouse at 30 mg/kg, po; type: ADME, organism-based; set-up: dose 30 mg/kg, route oral; details: in vivo; method in brief: as §2
[19] = AUC in CD1 mouse at 5 mg/kg, iv; type: ADME, organism-based; set-up: dose 5 mg/kg, route intravenous; details: plasma; method in brief: as §4
[20] = Half life in CD1 mouse at 45 mg/kg, po; type: ADME, organism-based; set-up: dose 45 mg/kg, route oral; details: in vivo; method in brief: as §2
[21] = Inhibition of CDK6/cyclin D by IMAP florescence polarization assay; method in brief: as §3
[22] = Half life in CD1 mouse at 5 mg/kg, iv; type: ADME, organism-based; set-up: dose 5 mg/kg, route intravenous; details: in vivo; method in brief: as §4
[23] = Cmax in CD1 mouse at 45 mg/kg, po; type: ADME, organism-based; set-up: dose 45 mg/kg, route oral; details: in vivo; method in brief: as §2
[24] = Metabolic stability in human liver microsomes at 1 uM after 30 mins; type: ADME, Microsome; details: read-out: Stability; method in brief: as §1
[25] = Bioavailability in CD1 mouse at 45 mg/kg, po; type: ADME, organism-based; details: in vivo; method in brief: as §2
[26] = Bioavailability in CD1 mouse at 30 mg/kg, po; type: ADME, organism-based; details: in vivo; method in brief: as §2
[27] = Clearance in CD1 mouse at 5 mg/kg, iv; type: ADME, organism-based; set-up: dose 5 mg/kg, route intravenous; details: in vivo; method in brief: as §4
[28] = Volume of distribution at steady state in CD1 mouse at 5 mg/kg, iv; type: ADME, organism-based; set-up: dose 5 mg/kg, route intravenous; details: in vivo, read-out: Vdss; method in brief: as §4

Sequence of Cyclin-dependent kinase 9 (P50750 whole entry): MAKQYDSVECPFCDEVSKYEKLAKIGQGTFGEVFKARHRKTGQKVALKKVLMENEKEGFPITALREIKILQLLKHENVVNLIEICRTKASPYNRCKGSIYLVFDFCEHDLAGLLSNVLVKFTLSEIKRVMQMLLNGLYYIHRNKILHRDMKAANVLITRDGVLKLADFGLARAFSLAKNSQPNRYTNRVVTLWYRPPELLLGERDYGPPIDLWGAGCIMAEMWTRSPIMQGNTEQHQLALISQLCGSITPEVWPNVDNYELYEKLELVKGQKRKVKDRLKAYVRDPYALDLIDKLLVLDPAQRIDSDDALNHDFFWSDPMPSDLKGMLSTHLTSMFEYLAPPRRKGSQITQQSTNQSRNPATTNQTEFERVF
Sequence of Cyclin-dependent kinase 1/cyclin B1 (P06493 whole entry): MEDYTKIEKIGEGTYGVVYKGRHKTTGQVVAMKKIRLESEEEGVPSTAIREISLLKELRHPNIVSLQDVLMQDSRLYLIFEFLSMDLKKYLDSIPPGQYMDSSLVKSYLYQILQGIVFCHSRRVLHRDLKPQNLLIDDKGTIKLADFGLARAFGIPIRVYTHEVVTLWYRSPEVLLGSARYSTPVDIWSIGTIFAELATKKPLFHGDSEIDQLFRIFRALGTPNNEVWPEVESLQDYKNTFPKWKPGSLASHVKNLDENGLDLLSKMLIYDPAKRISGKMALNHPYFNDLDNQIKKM
Sequence of Cyclin-dependent kinase 1/cyclin B1 (P14635 whole entry, further chain): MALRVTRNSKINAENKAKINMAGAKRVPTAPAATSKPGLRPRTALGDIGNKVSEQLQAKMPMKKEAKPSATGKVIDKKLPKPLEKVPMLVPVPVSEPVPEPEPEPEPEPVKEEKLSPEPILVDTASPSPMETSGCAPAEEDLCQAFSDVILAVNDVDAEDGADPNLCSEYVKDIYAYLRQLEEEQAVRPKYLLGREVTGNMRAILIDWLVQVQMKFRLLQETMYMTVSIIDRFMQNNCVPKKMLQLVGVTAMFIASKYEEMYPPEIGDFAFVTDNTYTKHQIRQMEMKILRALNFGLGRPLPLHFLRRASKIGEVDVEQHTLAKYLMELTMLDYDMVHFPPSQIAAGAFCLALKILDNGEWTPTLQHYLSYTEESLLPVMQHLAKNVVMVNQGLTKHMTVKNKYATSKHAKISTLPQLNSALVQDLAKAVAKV
Sequence of Cyclin-dependent kinase 7/ cyclin H (P51946 whole entry): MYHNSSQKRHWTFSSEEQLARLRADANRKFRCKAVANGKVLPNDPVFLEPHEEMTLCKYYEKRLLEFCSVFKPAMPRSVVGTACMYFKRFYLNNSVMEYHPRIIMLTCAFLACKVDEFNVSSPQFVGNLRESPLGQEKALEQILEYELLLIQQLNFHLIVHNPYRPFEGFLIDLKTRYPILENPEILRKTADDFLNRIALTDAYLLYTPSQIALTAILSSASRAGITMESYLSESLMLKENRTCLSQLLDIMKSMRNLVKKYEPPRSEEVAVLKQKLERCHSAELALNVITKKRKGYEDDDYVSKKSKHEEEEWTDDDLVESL
Sequence of Cyclin-dependent kinase 7/ cyclin H (P50613 whole entry): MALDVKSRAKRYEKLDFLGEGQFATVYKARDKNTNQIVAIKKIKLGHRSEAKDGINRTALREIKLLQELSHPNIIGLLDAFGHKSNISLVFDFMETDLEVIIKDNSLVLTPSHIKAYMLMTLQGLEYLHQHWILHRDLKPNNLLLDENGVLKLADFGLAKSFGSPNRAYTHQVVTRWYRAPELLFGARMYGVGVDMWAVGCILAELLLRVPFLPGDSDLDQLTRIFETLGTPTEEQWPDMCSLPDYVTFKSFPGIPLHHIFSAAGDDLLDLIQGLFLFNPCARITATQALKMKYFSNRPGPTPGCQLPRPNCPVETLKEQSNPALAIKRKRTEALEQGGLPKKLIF
Sequence of CDK9/cyclin T1 (O60563 whole entry): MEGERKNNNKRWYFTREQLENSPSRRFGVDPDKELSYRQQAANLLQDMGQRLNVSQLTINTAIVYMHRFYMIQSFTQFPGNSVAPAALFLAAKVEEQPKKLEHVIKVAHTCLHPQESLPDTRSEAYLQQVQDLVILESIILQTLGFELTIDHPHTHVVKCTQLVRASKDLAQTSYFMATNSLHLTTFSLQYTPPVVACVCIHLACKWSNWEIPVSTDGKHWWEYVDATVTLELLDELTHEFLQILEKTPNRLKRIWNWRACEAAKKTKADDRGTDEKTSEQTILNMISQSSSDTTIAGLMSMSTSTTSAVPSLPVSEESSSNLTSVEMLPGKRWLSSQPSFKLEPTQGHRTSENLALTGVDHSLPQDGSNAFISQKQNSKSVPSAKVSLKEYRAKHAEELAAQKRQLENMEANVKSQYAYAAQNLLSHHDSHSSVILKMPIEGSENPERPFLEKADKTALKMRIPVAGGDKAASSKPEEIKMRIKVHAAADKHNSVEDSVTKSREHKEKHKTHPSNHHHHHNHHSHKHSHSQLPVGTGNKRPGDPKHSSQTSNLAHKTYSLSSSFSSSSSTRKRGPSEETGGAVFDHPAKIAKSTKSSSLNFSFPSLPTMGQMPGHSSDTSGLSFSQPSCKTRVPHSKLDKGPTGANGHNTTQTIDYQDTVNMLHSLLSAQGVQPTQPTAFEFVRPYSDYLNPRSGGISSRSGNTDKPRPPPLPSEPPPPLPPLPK
Sequence of CDK9/cyclin T1 (P50750 whole entry): as the sequence (P50750 whole entry) above

Structure (SMILES): CC(C)(C)c1cnc(CSc2cnc(N[C@H]3CC[C@H](O)CC3)s2)o1
IC50 [1]: 3500 nM | IC50 [2]: 7 nM

Structure (SMILES): CC(C)(C)c1cnc(CSc2cnc(NC3CCCC(O)C3)s2)o1 (stereo not given)
IC50 [1]: > 10000 nM | IC50 [2]: 28 nM

Structure (SMILES): CC(C)(C)c1cnc(CSc2cnc(NCC3CCCCC3)s2)o1
IC50 [1]: > 10000 nM | IC50 [2]: 168 nM

Structure (SMILES): CC(C)(C)c1cnc(CSc2cnc(NC3CCCCC3)s2)o1
IC50 [1]: > 10000 nM | IC50 [2]: 9 nM

Structure (SMILES): CC(C)(C)c1cnc(CSc2cnc(NCC3CCNCC3)s2)o1
IC50 [1]: > 10000 nM | IC50 [2]: 229 nM

Structure (SMILES): CC(C)(C)c1cnc(CSc2cnc(NC(=O)C3CCNCC3)s2)o1 [BMS-387032]
half-life [6]: 0.5 h | Cmax [12]: 275 ng/mL | Cmax [13]: 2230 ng/mL | bioavailability [15]: 14% | AUC [16]: 434 ng·h/mL | AUC [19]: 1510 ng·h/mL | half-life [22]: 0.6 h | clearance [27]: 55 mL/min/kg | Vd [28]: 3 L/kg

The remaining lines, values ahead:

remaining at 0.5 h, 1 µM [3]: 76% | AUC [4]: 6390 ng·h/mL | efflux ratio at 3 h, 2 µM [5]: 9.4 | IC50 [1]: 355 nM | half-life [6]: 1.5 h | IC50 [7]: 105 nM | remaining at 1 h, 1 µM [8]: 53% | remaining at 1 h, 1 µM [9]: 77% | IC50 [10]: 97 nM | AUC [11]: 10700 ng·h/mL | Cmax [12]: 411 ng/mL | Cmax [13]: 1660 ng/mL | IC50 [14]: 763 nM | bioavailability [15]: 62% | AUC [16]: 1430 ng·h/mL | Cmax [17]: 2390 ng/mL | half-life [18]: 1.2 h | AUC [19]: 1160 ng·h/mL | half-life [20]: 1.2 h | IC50 [21]: > 2000 nM | IC50 [2]: 20 nM | half-life [22]: 1.9 h | Cmax [23]: 4600 ng/mL | remaining at 0.5 h, 1 µM [24]: 64% | bioavailability [25]: 100% | bioavailability [26]: 92% | clearance [27]: 72 mL/min/kg | Vd [28]: 6 L/kg
Structure (SMILES): CC(C)(C)c1cnc(CSc2cnc(N[C@H]3CC[C@H](N)CC3)s2)o1

IC50 [1]: > 10000 nM | IC50 [2]: 503 nM
Structure (SMILES): CC(C)(C)c1cnc(CSc2cnc(N[C@H]3CC[C@@H](N)CC3)s2)o1

IC50 [1]: > 10000 nM | IC50 [2]: 158 nM
Structure (SMILES): CC(C)(C)c1cnc(CSc2cnc(NC3CCCC(N)C3)s2)o1 (stereo not given)

IC50 [1]: > 10000 nM | IC50 [2]: 690 nM
Structure (SMILES): CC(C)(C)c1cnc(CSc2cnc(N)s2)o1

IC50 [1]: > 10000 nM | IC50 [2]: 538 nM
Structure (SMILES): CC(C)(C)c1cnc(CSc2cnc(NC3CCNCC3)s2)o1

Reference: ChEMBL document CHEMBL1143434, “A diaminocyclohexyl analog of SNS-032 with improved permeability and bioavailability properties” (Bioorg Med Chem Lett, 2008)
